Molecules are shown by their SMILES.

The nature of series [1]: Negative chronotropic activity in guinea pig spontaneously beating right atrium assessed as decrease in atrial rate at 5 uM relative to control. Type of series: functional, Cavia porcellus, Cardiac atrium. Also on record: scale not given: the % may be the effect or the level left.
The test system of series [2] is Aorta. The experiment in a line: Vasorelaxant activity in potassium-depolarized guinea pig thoracic aorta assessed as inhibition of calcium-induced contraction at 50 uM. It counts as functional, Cavia porcellus. Also on record: scale not given: the % may be the effect or the level left.
The target in series [3] is T1, Voltage-gated L-type calcium channel (Rattus norvegicus, UniProt P22002+Q02485+P27732). The experiment in a line: Stimulation of [3H]diltiazem binding to L-type calcium channel in Sprague-Dawley rat cardiac myocytes at 1 uM by liquid scintillation counting. It counts as cell-based.
A short description of series [4]: Negative inotropic activity in guinea pig left atrium assessed as decrease in atrial tension. It counts as functional, tissue-based. The following applies: Cavia porcellus, Cardiac atrium.
Series [5] is described as follows: Negative inotropic activity in guinea pig left atrium assessed as decrease in atrial tension at 50 uM relative to control. Type of series: functional, Cavia porcellus, Cardiac atrium. Also on record: scale not given: the % may be the effect or the level left.
The nature of series [6]: Negative chronotropic activity in guinea pig spontaneously beating right atrium assessed as decrease in atrial rate at 1 uM relative to control. Also on record: scale not given: the % may be the effect or the level left. It counts as functional, Cavia porcellus, Cardiac atrium.
Series [7] is described as follows: Negative chronotropic activity in guinea pig spontaneously beating right atrium assessed as decrease in atrial rate. Type of series: functional. The conditions noted are these: Cavia porcellus, Cardiac atrium. A digest of the protocol: (§1)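 Guinea pig isolated atria, compound given at increasing doses. Left atrium driven at 1 Hz: percent decrease in developed tension (inotropy, EC50). Spontaneously beating right atrium: percent decrease in rate (chronotropy, EC30). Probit analysis (Litchfield-Wilcoxon), n = 6-7. Potencies not calculated when maximal effect <50%.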

The test system of series [8] is Aorta. The experiment in a line: Vasorelaxant activity in potassium-depolarized guinea pig thoracic aorta assessed as inhibition of calcium-induced contraction at 100 uM. Type of series: functional, Cavia porcellus. Also on record: scale not given: the % may be the effect or the level left.
Series [9] deals with Heart. The experiment in a line: Effect on cardiac activity in guinea pig spontaneously beating heart assessed as change in left ventricular pressure at 1 uM relative to control. Type of series: functional, Cavia porcellus. A digest of the protocol: (§2)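 Isolated perfused, spontaneously beating guinea pig heart. Readouts: +(dP/dt)max (maximal rate of rise of left ventricular pressure), heart rate from ECG, coronary perfusion pressure, PR interval. Given as percent change from basal at the highest concentration tested (1 µM), mean ± SEM. pEC50 taken from log concentration-response curves, n = 4-6.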

For series [10], the system named is Heart. The experiment in a line: Effect on cardiac activity in guinea pig spontaneously beating heart assessed as change in heart rate at 1 uM relative to control. Type of series: functional, Cavia porcellus. A digest of the protocol: as §2
Series [11] deals with Heart. The experiment in a line: Effect on cardiac activity in guinea pig spontaneously beating heart assessed as change in coronary perfusion pressure at 1 uM relative to control. Type of series: functional, Cavia porcellus. A digest of the protocol: as §2
In series [12] the test system is Heart. The experiment in a line: Effect on cardiac activity in guinea pig spontaneously beating heart assessed as change in atrioventricular conduction time at 1 uM relative to control. Type of series: functional, Cavia porcellus. Summed up:
as §2

Series [13] concerns Heart. The experiment in a line: Effect on cardiac activity in guinea pig spontaneously beating heart assessed as change in left ventricular pressure. The conditions noted are these: Cavia porcellus, read-out: pEC50 (converted).
Series [14] has as its system Heart. The experiment in a line: Effect on cardiac activity in guinea pig spontaneously beating heart assessed as change in coronary perfusion pressure. The following applies: Cavia porcellus, read-out: pEC50 (converted).
Series [15] concerns the target T1, Voltage-gated L-type calcium channel. The experiment in a line: Displacement of [3H]diltiazem from L-type calcium channel in Sprague-Dawley rat cardiac myocytes by liquid scintillation counting. It counts as cell-based. The conditions noted are these: rat. For orientation: Displacement assays read how much labelled ligand stays bound in the presence of the test substance.

Series [16] can be described thus: Negative inotropic activity in guinea pig left atrium assessed as decrease in atrial tension at 10 uM relative to control. Type of series: functional, Cavia porcellus, Cardiac atrium. Also on record: scale not given: the % may be the effect or the level left. A digest of the protocol: as §1

With `C/C(=C/S(C)(=O)=O)n1c(C(=O)c2ccc(Br)cc2)noc1=O`, the Activity in series [1] worked out at 7%; in the series on Aorta [2] it was 6%; in series [3], 25%; in series [5], 73%. Moreover, the EC50 in series [4] is 280 nM.

In the case of `COc1ccc([C@@H]2Sc3ccccc3N(CCN(C)C)C(=O)[C@@H]2OC(C)=O)cc1` [DILTIAZEM], the Activity in [6] was 94%; in the series with Aorta [8], 88%; in the series with Heart [9], -59%; with Heart [10], -25%; with Heart [11], -51%; in the series with Heart [12], 34%. Also, the Activity entry was “Dose-dependent effect” in series [15] and 78% in [16]. In addition, the EC30 in series [7] was determined as 0.07 µM. The EC50 was 9.33 nM in the series on Heart [13], 21.9 nM with Heart [14] and 790 nM in series [4].

What is called EC30 is the concentration at which the effect reaches the 30% level.
